{"source": "ChEMBL document CHEMBL1131242", "about": "“6beta-Acetoxynortropane: a potent muscarinic agonist with apparent selectivity toward M2-receptors” (J Med Chem, 1998)", "key": {"[1]": {"target": "T1, Muscarinic acetylcholine receptor M3 (Homo sapiens, UniProt P20309)", "assay": "Inhibition of binding of [3H]quinuclidinyl benzilate to muscarinic receptors in membranes of CHO cells transfected with Muscarinic acetylcholine receptor M3", "type": "cell membranes"}, "[2]": {"target": "Muscarinic acetylcholine receptor M4 (Homo sapiens) (UniProt P08173)", "assay": "Inhibition of binding of [3H]quinuclidinyl benzilate to Muscarinic acetylcholine receptor M4 in membranes of transfected CHO cells"}, "[3]": {"target": "T1, Muscarinic acetylcholine receptor M3", "assay": "Inhibitory activity against stimulation of [3H]inositol monophosphate accumulation in [3H]inositol-labelled CHO transfected cells mediated by Muscarinic acetylcholine receptor M3"}, "[4]": {"target": "T2, Muscarinic acetylcholine receptor M1 (Rattus norvegicus, UniProt P08482)", "T2 sequence (P08482 whole entry)": "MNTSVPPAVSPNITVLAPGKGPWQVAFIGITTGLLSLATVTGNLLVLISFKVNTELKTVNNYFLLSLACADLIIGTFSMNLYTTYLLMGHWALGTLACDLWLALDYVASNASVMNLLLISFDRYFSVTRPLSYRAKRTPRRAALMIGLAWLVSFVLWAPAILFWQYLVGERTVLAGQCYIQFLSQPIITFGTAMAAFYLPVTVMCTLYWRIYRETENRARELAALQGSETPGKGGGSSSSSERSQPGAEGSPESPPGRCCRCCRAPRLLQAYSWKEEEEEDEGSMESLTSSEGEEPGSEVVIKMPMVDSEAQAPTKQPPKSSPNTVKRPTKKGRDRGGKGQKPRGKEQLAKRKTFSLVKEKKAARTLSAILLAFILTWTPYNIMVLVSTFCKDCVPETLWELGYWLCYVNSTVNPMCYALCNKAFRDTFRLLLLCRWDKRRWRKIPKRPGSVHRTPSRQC", "assay": "Inhibition of binding of [3H]oxotremorine M to Muscarinic acetylcholine receptor M1 in rat cerebral cortical membranes", "type": "cell membranes, Membrane", "method_in_brief": "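Agonist radioligand assay: rat cortical membranes with 2 nM [3H]oxotremorine M in 25 mM sodium phosphate pH 7.4 with 5 mM MgCl2, 2 h at 25 °C, in triplicate. Nonspecific binding used 5 µM atropine. Filtration followed by scintillation counting.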"}, "[5]": {"target": "T2, Muscarinic acetylcholine receptor M1", "assay": "Inhibition of binding of [3H]quinuclidinyl benzilate to Muscarinic acetylcholine receptor M1 in rat cerebral cortical membranes", "type": "cell membranes, Membrane", "method_in_brief": "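Rat cerebral cortex membranes were homogenised in 50 mM Tris-HCl pH 7.4 and diluted in HEPES binding buffer. They were incubated with 0.2 nM [3H]quinuclidinyl benzilate in 20 mM HEPES pH 7.4 with 10 mM MgCl2 and 100 mM NaCl for 30 min at 37 °C, in triplicate. Nonspecific binding used 1 µM atropine. Filtration was followed by scintillation counting.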"}, "[6]": {"target": "Muscarinic acetylcholine receptor M1 (Homo sapiens) (UniProt P11229)", "sequence (P11229 whole entry, looked up)": "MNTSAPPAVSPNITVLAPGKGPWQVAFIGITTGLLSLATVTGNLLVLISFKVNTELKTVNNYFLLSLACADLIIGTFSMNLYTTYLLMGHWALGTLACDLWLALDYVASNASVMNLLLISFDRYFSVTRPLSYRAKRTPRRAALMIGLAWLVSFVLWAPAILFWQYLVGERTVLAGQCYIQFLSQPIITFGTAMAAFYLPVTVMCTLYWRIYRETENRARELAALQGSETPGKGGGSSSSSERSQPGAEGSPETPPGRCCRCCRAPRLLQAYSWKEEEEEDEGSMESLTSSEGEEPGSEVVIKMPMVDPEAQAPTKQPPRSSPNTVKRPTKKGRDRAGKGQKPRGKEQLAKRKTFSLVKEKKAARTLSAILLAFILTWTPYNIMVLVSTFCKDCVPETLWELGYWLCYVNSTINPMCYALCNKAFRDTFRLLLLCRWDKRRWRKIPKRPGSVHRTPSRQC", "assay": "Inhibitory activity against stimulation of [3H]inositol monophosphate accumulation in [3H]inositol-labelled CHO transfected cells mediated by Muscarinic acetylcholine receptor M1"}, "[7]": {"target": "T3, Muscarinic acetylcholine receptor M4 (Homo sapiens, UniProt P08173)", "T3 sequence (P08173 whole entry)": "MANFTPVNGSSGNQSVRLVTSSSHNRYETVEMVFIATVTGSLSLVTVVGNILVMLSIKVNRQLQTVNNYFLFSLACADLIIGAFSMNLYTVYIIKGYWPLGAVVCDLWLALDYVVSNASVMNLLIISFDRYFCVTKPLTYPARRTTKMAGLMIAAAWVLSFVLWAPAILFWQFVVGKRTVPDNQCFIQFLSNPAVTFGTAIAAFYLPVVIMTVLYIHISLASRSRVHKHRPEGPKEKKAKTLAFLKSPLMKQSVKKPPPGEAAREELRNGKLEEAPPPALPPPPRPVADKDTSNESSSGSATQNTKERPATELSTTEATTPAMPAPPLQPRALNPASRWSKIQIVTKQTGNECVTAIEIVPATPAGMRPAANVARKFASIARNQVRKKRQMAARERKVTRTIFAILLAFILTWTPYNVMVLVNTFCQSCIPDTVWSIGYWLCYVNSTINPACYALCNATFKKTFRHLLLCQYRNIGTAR", "assay": "Inhibition of binding of [3H]quinuclidinyl benzilate to muscarinic receptors in membranes of CHO cells transfected with Muscarinic acetylcholine receptor M4", "type": "cell membranes"}, "[8]": {"target": "T4, Muscarinic acetylcholine receptor M1 (Homo sapiens, UniProt P11229)", "T4 sequence (P11229 whole entry)": "T2 sequence (P08482 whole entry) with V5A, S254T, S309P, K320R, G337A, V413I", "assay": "Inhibition of binding of [3H]quinuclidinyl benzilate to muscarinic receptors in membranes of CHO cells transfected with Muscarinic acetylcholine receptor M1", "type": "cell membranes", "method_in_brief": "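Membranes from CHO cells expressing human M1 receptor, harvested at 80-100% confluence. Competition against 0.2 nM [3H]quinuclidinyl benzilate in 25 mM sodium phosphate pH 7.4 with 5 mM MgCl2; 30 min at 37 °C, triplicate. Nonspecific binding with 10 μM atropine. Filtration and scintillation counting.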"}}, "note": "Substitutions are numbered along the chain they refer to."}
{"smiles": "CC(=O)OC1CC2CCCC1N2", "note": "(stereo not drawn)", "values": [{"measurement": "Ki", "setting": "[1]", "result": 680, "unit": "nM"}, {"measurement": "Ki", "setting": "[2]", "result": 33, "unit": "nM"}, {"measurement": "EC50", "setting": "[3]", "result": 3.6, "unit": "nM"}, {"measurement": "Ki", "setting": "[4]", "result": 5.6, "unit": "nM"}, {"measurement": "Ki", "setting": "[5]", "result": 21, "unit": "µM"}, {"measurement": "EC50", "setting": "[6]", "result": 23, "unit": "nM"}, {"measurement": "Ki", "setting": "[7]", "result": 33, "unit": "nM"}, {"measurement": "Ki", "setting": "[8]", "result": 21, "unit": "µM"}]}
